ChEMBL document CHEMBL1135437, “Novel, non-acylguanidine-type Na(+)/H(+) exchanger inhibitors: synthesis and pharmacology of 5-tetrahydroquinolinylidene aminoguanidine derivatives” (J Med Chem, 2002)
pIC50: −log10 of the molar value.

Key:
[1] = in vitro inhibition against NHE to inhibit the acid induced swelling in human platelets by 50%; assay type: functional
Method in brief: (§1)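 Platelet-rich plasma from forearm-vein blood of normal adult men, adjusted to 10 × 10^4/µL. Compound in DMSO added 3 min before sodium propionate buffer (135 mM, pH 6.7, 37 °C), final DMSO 1%. Light transmission at 550 nm recorded; maximum upstroke velocity in the first minute used. 100% inhibition defined by vehicle vs HOE-642 (10^-5 M). IC50 = 50% inhibition of swelling; triplicate experiments.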

[2] = tested on: Rattus norvegicus; experiment: In vivo inhibitory effect on the myocardial infarct size of ischemia-reperfusion injury model of rat. Administered intravenously 5 min before occlusion.; assay type: functional, Myocardium
Method in brief: (§2)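 Male Wistar rats (11–12 weeks), anesthetized; left coronary artery occluded 1 h, then reperfused 24 h. Dose 0.1 or 0.3 mg/kg iv, 5 min before occlusion. Area at risk stained with 1% Evans blue; six left-ventricle slices stained with 1% TTC, 37 °C, 10 min. Infarct size expressed as % of area at risk by weight. n = 5–7.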

[3] = tested on: Rattus norvegicus; experiment: In vivo inhibitory effect on the Myocardial Infarct size of Ischemia-Reperfusion Injury model of rat. Administered intravenously […].; assay type: functional, Myocardium; details: in the assay text read “5 min before” for “2 hr before”
[4] = tested on: Rattus norvegicus; experiment: In vivo inhibitory effect on the Myocardial Infarct size of Ischemia-Reperfusion Injury model of rat. Administered intravenously 5 min before occlusion.; assay type: functional, Myocardium; method in brief: as §2
[5] = In vitro inhibition of acid induced swelling in rat platelets by 50% as a measure of NHE inhibition; assay type: functional
Method in brief: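 Platelet-rich plasma from male Wistar rats (13–15 weeks), diluted in saline to 40 × 10^4/µL. Compound in DMSO added 3 min before sodium propionate buffer (135 mM, pH 6.7, 37 °C), final DMSO 1%. Swelling read as the change in 550 nm light transmission 1 min later, corrected with platelet-poor plasma. 100% inhibition defined by vehicle vs HOE-642 (10^-5 M). IC50 from triplicate experiments.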

[6] = In vitro inhibition against Na+/H+ exchanger(NHE) by measuring its ability to inhibit the acid induced swelling in human platelets by 50%; assay type: functional; method in brief: as §1
[7] = tested on: Rattus norvegicus; experiment: In vivo inhibitory effect on the myocardial infarct size of ischemia-reperfusion injury model of rat administered intravenously 5 min before occlusion; assay type: functional, Myocardium; method in brief: as §2

Row | Compound | pIC50 [1] | Inhibition [5] | other results
1 | CS(=O)(=O)O.CS(=O)(=O)O.Cc1ccnc2c1/C(=N/N=C(N)N)C[C@H](c1ccccc1Cl)C2 | 8.05 | – | Inhibition [2]: 44%
2 | CS(=O)(=O)O.CS(=O)(=O)O.Cc1ccc(F)cc1[C@H]1C/C(=N\N=C(N)N)c2c(C)ccnc2C1 | 7.89 | – | Inhibition [3]: 33%
3 | CS(=O)(=O)O.CS(=O)(=O)O.Cc1ccnc2c1/C(=N/N=C(N)N)C[C@H](c1cc(Cl)sc1Cl)C2 | 8.15 | – | Inhibition [4]: 43%
4 | Cc1ccnc2c1/C(=N/N=C(N)N)CC(c1ccccn1)C2.Cl.Cl (stereo unspecified) | – | 23% | –
5 | Cc1ccnc2c1/C(=N/N=C(N)N)CC(c1c(Cl)cccc1Cl)C2.Cl.Cl (stereo unspecified) | – | 23% | –
6 | Cc1ccnc2c1/C(=N/N=C(N)N)CC(c1ccncc1)C2.Cl.Cl (stereo unspecified) | – | 25% | –
7 | CC(C)c1ccc(C(=O)N=C(N)N)cc1S(C)(=O)=O [CARIPORIDE] | – | – | pIC50 [6]: 6.68; Inhibition [7]: 28%
